From ChEMBL document CHEMBL3045883, “Antifungal effects of different organic extracts from Melia azedarach L. on phytopathogenic fungi and their isolated active components” (J Agric Food Chem, 2003)
Values after ≈ are worked out from the molar mass of the structure shown.

Columns and labels:
[1] = system: Fusarium verticillioides; assay: Antifungal activity against Fusarium verticillioides assessed as growth inhibition after 48 hr by inverted light microscopic analysis; assay type: functional, organism-based
Summary of the method: (§1)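 Broth microdilution: F. verticillioides conidia, 4 days old, from a monosporic culture, in glucose-mineral salts medium at 1 × 10^5 conidia/mL. Pure compounds in DMSO added to wells in duplicate ([…]; final DMSO 2–4%). Controls were spore wells with or without DMSO. Percent growth (0–100) scored visually by inverted light microscope, always by the same operator. IC50 derived by Probit analysis.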

[2] = system: Fusarium verticillioides; assay: Fungistatic activity against Fusarium verticillioides after 48 hr by broth microdilution method; assay type: functional; summary of the method: as §1
[3] = system: Fusarium verticillioides; assay: Antifungal activity against Fusarium verticillioides assessed as growth inhibition at 0.6 mg/mL after 48 hr by inverted light microscopic analysis; assay type: functional; conditions: read-out: GI; summary of the method: as §1
[4] = system: Fusarium verticillioides; assay: Antifungal activity against Fusarium verticillioides assessed as growth inhibition at 0.8 mg/mL after 48 hr by inverted light microscopic analysis; assay type: functional; conditions: read-out: GI; summary of the method: as §1
[5] = system: Fusarium verticillioides; assay: Antifungal activity against Fusarium verticillioides assessed as growth inhibition at 0.2 mg/mL after 48 hr by inverted light microscopic analysis; assay type: functional; conditions: read-out: GI; summary of the method: as §1
[6] = system: Fusarium verticillioides; assay: Antifungal activity against Fusarium verticillioides assessed as growth inhibition at 0.4 mg/mL after 48 hr by inverted light microscopic analysis; assay type: functional; conditions: read-out: GI; summary of the method: as §1

| Compound | IC50 [1] [µg/mL] | growth inhibition (GI) [1] | MIC [2] [µg/mL] | inhibition of growth at 600 µg/mL [3] [%] | inhibition of growth at 800 µg/mL [4] [%] | inhibition of growth at 200 µg/mL [5] [%] | inhibition of growth at 400 µg/mL [6] [%] |
| --- | --- | --- | --- | --- | --- | --- | --- |
| COc1cc(C2OCC3C(c4ccc(O)c(OC)c4)OCC23)ccc1O (racemic) [(+/-)-PINORESINOL] | 760 (≈ 2120 µM) | Dose-dependent effect | 1000 (≈ 2790 µM) | 20 | 40 | – | – |
| COc1cc(/C=C/C=O)ccc1O [CONIFERYL ALDEHYDE] | 240 (≈ 1350 µM) | Dose-dependent effect | 400 (≈ 2240 µM) | – | – | 20 | – |
| COc1cc(C=O)ccc1O [VANILLIN] | 300 (≈ 1970 µM) | Dose-dependent effect | 600 (≈ 3940 µM) | – | – | 20 | 65 |
